Laboratory results: ChEMBL document CHEMBL4680154, “The optimization of xanthine derivatives leading to HBK001 hydrochloride as a potent dual ligand targeting DPP-IV and GPR119” (Eur J Med Chem, 2020)
Values after ≈ are worked out from the molar mass of the structure shown.

Legend:
DPP8/9 = DPP8/9 (Homo sapiens, UniProt Q6V1X1+Q86TI2); test: Inhibition of recombinant human DPP8/9 expressed in Rosetta cells at 10 uM using Gly-Pro-p-nitroanilide as substrate incubated for 1 hr relative to control; conditions: probe Gly-Pro-p-nitroanilide
[1] = molecular target: T1, Glucose-dependent insulinotropic receptor (Homo sapiens) (UniProt Q8TDV5); test: Agonist activity at CREB-LBD and Gal4-DBD fused recombinant human GPR119 expressed in HEK293 cells at 1 uM by firefly luciferase assay relative to AR231453; format: functional, cell-based
T1 sequence (whole entry): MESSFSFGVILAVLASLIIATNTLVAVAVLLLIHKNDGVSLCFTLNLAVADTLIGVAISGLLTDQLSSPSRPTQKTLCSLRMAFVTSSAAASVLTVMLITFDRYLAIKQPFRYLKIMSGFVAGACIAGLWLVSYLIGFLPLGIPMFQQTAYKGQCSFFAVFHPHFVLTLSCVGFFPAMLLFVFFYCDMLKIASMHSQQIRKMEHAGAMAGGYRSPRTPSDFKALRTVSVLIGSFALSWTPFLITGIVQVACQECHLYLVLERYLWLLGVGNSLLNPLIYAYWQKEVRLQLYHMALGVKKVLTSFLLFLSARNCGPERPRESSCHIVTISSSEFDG
How it was run: (§1)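 HEK293 cells transiently transfected with human GPR119, a Gal4-DBD/CREB-LBD fusion and a Gal4 UAS-driven luciferase reporter, then treated with compound (DMSO vehicle). Firefly luciferase luminescence read. Activation fold = compound/vehicle, expressed as percent of the AR231453 activation fold. EC50 obtained by curve fitting.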

[2] = molecular target: T2, Glucose-dependent insulinotropic receptor (Homo sapiens, UniProt Q8TDV5); test: Agonist activity at CREB-LBD and Gal4-DBD fused recombinant human GPR119 expressed in HEK293 cells by firefly luciferase assay; format: functional, cell-based; how it was run: as §1
T2 sequence (Q8TDV5 whole entry): T1 sequence (whole entry)

[3] = Metabolic stability in ICR/CD-1 mouse hepatocytes assessed as parent compound remaining incubated for 30 mins by LC-MS/MS analysis; format: ADME, cell-based, Hepatocyte; conditions: read-out: Stabilty
How it was run: (§2)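 Hepatocytes from male ICR/CD-1 mice, male Sprague-Dawley rats, or mixed human donors. Parent compound measured after 30 min incubation and normalised to the time-zero concentration.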

[4] = Metabolic stability in Sprague-Dawley rat hepatocytes assessed as parent compound remaining incubated for 30 mins by LC-MS/MS analysis; format: ADME, cell-based, Hepatocyte; conditions: read-out: Stabilty; how it was run: as §2
[5] = Metabolic stability in human hepatocytes assessed as parent compound remaining incubated for 30 mins by LC-MS/MS analysis; format: ADME, cell-based, Hepatocyte; conditions: read-out: Stabilty; how it was run: as §2
Vero = test: Cytotoxicity against African green monkey Vero cells incubated for 48 hrs by MTT assay; conditions: Chlorocebus sabaeus
[6] = Elimination half life in ICR mouse plasma at 20 mg/kg, po measured up to 24 hrs; format: ADME, organism-based; conditions: read-out: beta t1/2 (converted)
How it was run: (§3)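 Male ICR mice (26–27 g), three per route. Oral dose given as a 2 mg/mL suspension in 0.5% carboxymethyl cellulose; intravenous dose as 0.4 mg/mL in 30% SBECD with 1 mol/L HCl. Blood taken at 5, 15, 30 min and 1, 2, 4, 7, 24 h; plasma stored at -80 °C. Non-compartmental analysis; F = (AUCpo×dose iv)/(AUCiv×dose po).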

[7] = Elimination half life in ICR mouse plasma at 2 mg/kg, iv measured up to 24 hrs; format: ADME, organism-based; conditions: read-out: beta t1/2 (converted); how it was run: as §3
[8] = Elimination half-life in Sprague-Dawley rat plasma at 30 mg/kg, po measured up to 24 hrs; format: ADME, organism-based; conditions: read-out: beta t1/2 (converted)
How it was run: (§4)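 Male SD rats (180–200 g), three per route, dosed as free base content. Oral formulation in 0.5% carboxymethyl cellulose; intravenous formulation in normal saline. Sampling at 5, 15, 30 min and 1, 1.5, 2, 4, 6, 8, 12, 24 h; plasma kept at -80 °C. Non-compartmental parameters; F = (AUCpo×dose iv)/(AUCiv×dose po).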

[9] = Tmax in ICR mouse plasma at 20 mg/kg, po measured up to 24 hrs; format: ADME, organism-based; how it was run: as §3
[10] = Tmax in Sprague-Dawley rat plasma at 30 mg/kg, po measured up to 24 hrs; format: ADME, organism-based; how it was run: as §4
[11] = Cmax in ICR mouse plasma at 20 mg/kg, po measured up to 24 hrs; format: ADME, organism-based; parameters: route oral, dose 20 mg/kg, time <=24; how it was run: as §3
[12] = Cmax in ICR mouse plasma at 2 mg/kg, iv measured up to 24 hrs; format: ADME, organism-based; parameters: route intravenous, dose 2 mg/kg, time <=24; how it was run: as §3
[13] = Cmax in Sprague-Dawley rat plasma at 30 mg/kg, po measured up to 24 hrs; format: ADME, organism-based; parameters: route oral, dose 30 mg/kg, time <=24; how it was run: as §4
[14] = AUC(0 to t) in ICR mouse plasma at 20 mg/kg, po measured up to 24 hrs; format: ADME, organism-based; parameters: route oral, dose 20 mg/kg, time <=24; how it was run: as §3
[15] = AUC(0 to t) in ICR mouse plasma at 2 mg/kg, iv measured up to 24 hrs; format: ADME, organism-based; parameters: route intravenous, dose 2 mg/kg, time <=24; how it was run: as §3
[16] = AUC(0 to t) in Sprague-Dawley rat plasma at 30 mg/kg, po measured up to 24 hrs; format: ADME, organism-based; parameters: route oral, dose 30 mg/kg, time <=24; how it was run: as §4
[17] = AUC(0 to infinity) in ICR mouse plasma at 20 mg/kg, po measured up to 24 hrs; format: ADME, organism-based; parameters: route oral, dose 20 mg/kg, time <=24; how it was run: as §3
[18] = AUC(0 to infinity) in ICR mouse plasma at 2 mg/kg, iv measured up to 24 hrs; format: ADME, organism-based; parameters: route intravenous, dose 2 mg/kg, time <=24; how it was run: as §3
[19] = AUC(0 to infinity) in Sprague-Dawley rat plasma at 30 mg/kg, po measured up to 24 hrs; format: ADME, organism-based; parameters: route oral, dose 30 mg/kg, time <=24; how it was run: as §4
[20] = Mean residence time (0 to infinity) in ICR mouse at 20 mg/kg, po measured up to 24 hrs; format: ADME, organism-based; conditions: in vivo; how it was run: as §3
[21] = Mean residence time (0 to infinity) in ICR mouse at 2 mg/kg, iv measured up to 24 hrs; format: ADME, organism-based; conditions: in vivo; how it was run: as §3
[22] = Mean residence time (0 to infinity) in Sprague-Dawley rat at 30 mg/kg, po measured up to 24 hrs; format: ADME, organism-based; conditions: in vivo; how it was run: as §4
[23] = Oral bioavailability in ICR mouse at 20 mg/kg; format: ADME, organism-based; conditions: in vivo; how it was run: as §3
[24] = Oral bioavailability in Sprague-Dawley rat at 30 mg/kg; format: ADME, organism-based; conditions: in vivo; how it was run: as §4
Mus musculus = test: Antidiabetic activity in ICR mouse assessed as reduction in blood glucose AUC at 10 mg/kg, po administered as single dose followed by glucose challenge measured upto 120 mins by OGTT relative to control; format: functional; parameters: scale not given: the % may be the effect or the level left; conditions: time min <=120
How it was run: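 ICR mice were fasted overnight and dosed by oral gavage, with distilled water as vehicle, before an oral glucose load of 2 g/kg. Tail-tip blood was sampled at 0, 30, 60 and 120 min and glucose measured by the glucose oxidase method. AUC was compared with the vehicle group. n = 10 per group, mean ± SEM.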

## CC#CCn1c(N2CCC[C@@H](N)C2)nc2c1c(=O)n(CCCN1CCN(c3nnc(-c4ccccc4)[nH]3)CC1)c(=O)n2C
DPP8/9
  inhibition at 1 h, 10 µM: 7.3%
[1]
  Activity: 38%

## CC#CCn1c(N2CCC[C@@H](N)C2)nc2c1c(=O)n(CCCN1CCN(c3nc(-c4ccccc4)no3)CC1)c(=O)n2C
DPP8/9
  inhibition at 1 h, 10 µM: 0%
[2]
  EC50: 1.4 µM
[3]
  remaining at 0.5 h: 32%
[4]
  remaining at 0.5 h: 23.8%
[5]
  remaining at 0.5 h: 101%
Vero
  IC50: 46.6 µg/mL (≈ 79.4 µM)
[6]
  half-life: 1.06 h
[7]
  half-life: 1.64 h
[8]
  half-life: 1.11 h
[9]
  Tmax: 0.42 h
[10]
  Tmax: 1.17 h
[11]
  Cmax: 213 ng/mL
[12]
  Cmax: 850 ng/mL
[13]
  Cmax: 192 ng/mL
[14]
  AUC(0-t) at 24 h: 308 ng·h/mL
[15]
  AUC(0-t) at 24 h: 257 ng·h/mL
[16]
  AUC(0-t) at 24 h: 468 ng·h/mL
[17]
  AUC(0-inf): 318 ng·h/mL
[18]
  AUC(0-inf): 261 ng·h/mL
[19]
  AUC(0-inf): 502 ng·h/mL
[20]
  MRT inf: 1.22 h
[21]
  MRT inf: 0.76 h
[22]
  MRT inf: 2.11 h
[23]
  bioavailability: 12.2%
[24]
  bioavailability: 31.8%

## CC#CCn1c(N2CCC[C@@H](N)C2)nc2c1c(=O)n(CCCN1CCN(c3ncc(C)cn3)CC1)c(=O)n2C
[1]; filed as agonist
  Activity: 60%
[2]
  EC50: 2.56 µM

## CC#CCn1c(N2CCC[C@@H](N)C2)nc2c1c(=O)n(CCCN1CCN(c3nc(-c4ccccc4)cs3)CC1)c(=O)n2C
DPP8/9
  inhibition at 1 h, 10 µM: 0%
[1]; filed as agonist
  Activity: 56%
[2]
  EC50: 0.65 µM
[3]
  remaining at 0.5 h: 68.3%
[4]
  remaining at 0.5 h: 39.6%
[5]
  remaining at 0.5 h: 91.5%
Vero
  IC50: 4.3 µg/mL (≈ 7.15 µM)

## CC#CCn1c(N2CCC[C@@H](N)C2)nc2c1c(=O)n(CCCN1CCC(c3nc(-c4ccccc4)no3)CC1)c(=O)n2C
[1]; filed as agonist
  Activity: 55%

## CC#CCn1c(N2CCC[C@@H](N)C2)nc2c1c(=O)n(CCCN1CCN(c3ncc(F)cn3)CC1)c(=O)n2C
[1]; filed as agonist
  Activity: 78%
[2]
  EC50: 1.41 µM

## CC#CCn1c(N2CCC[C@@H](N)C2)nc2c1c(=O)n(CCCN1CCC(n3cc(-c4ccccc4)nn3)CC1)c(=O)n2C
DPP8/9
  inhibition at 1 h, 10 µM: 0%
[1]; filed as agonist
  Activity: 47%
[3]
  remaining at 0.5 h: 21%
[4]
  remaining at 0.5 h: 19.7%
[5]
  remaining at 0.5 h: 68.1%
Vero
  IC50: 25.9 µg/mL (≈ 44.3 µM)

## CC(C)c1noc(C2CCN(c3ncnc(Nc4ccc(S(C)(=O)=O)cc4F)c3[N+](=O)[O-])CC2)n1
[1]; filed as agonist
  Activity: 100%
[2]
  EC50: 0.64 µM

## CC#CCn1c(N2CCC[C@@H](N)C2)nc2c1c(=O)n(CCCN1CCC(c3nnnn3-c3ccccc3)CC1)c(=O)n2C
DPP8/9
  inhibition at 1 h, 10 µM: 4.6%
[1]; filed as agonist
  Activity: 53%

## COc1c(Nc2ccc(S(C)(=O)=O)nc2C)ncnc1OC1CCN(C(=O)OC(C)C)CC1 [ADP-597]
Mus musculus
  Activity: 19.9%

## N[C@@H](CC(=O)N1CCn2c(nnc2C(F)(F)F)C1)Cc1cc(F)c(F)cc1F [SITAGLIPTIN]
Mus musculus
  Activity: 27.3%
